“Also recorded” adds a separate entry of the source. Marks after values point to notes of the source that are not given here.
How the values were obtained:
Safety evaluation = format: in vivo, human
In short: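 Adults (≥20 years) with recurrent/progressive grade 2-4 IDH1-R132 glioma received oral twice-daily dosing in 21-day cycles at 125-1400 mg (six levels). Escalation used a modified continual reassessment method (Bayesian logistic regression, overdose control) with cohorts of 3-6 patients and DLT assessment over the 21-day cycle. TEAEs were recorded up to 28 days after the last dose, graded by CTCAE v4.0 and counted once per patient at worst severity. LVEF was monitored by echocardiography or MUGA.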

[1] = Plasma pharmacokinetics of DS-1001; format: in vivo, human; details: for Increase in Cmax and AUC0-8 h with dose: day 1 and day 8 of cycle 1
[2] = system: recurrent/progressive IDH1-mutant (R132) glioma; assay: Tumor response by RANO / RANO-LGG, PFS, treatment duration; format: in vivo, human; details: for Duration of CR: still on treatment
In short: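 MRI was performed every 6 weeks. Investigators classed tumors at enrollment as contrast-enhancing (assessed by RANO) or non-enhancing (assessed by RANO-LGG). Longest and orthogonal diameters were measured on the largest FLAIR/T2 slice. Best overall response required a confirmatory scan at least 4 weeks later. ORR counted CR, PR and MR. PFS ran from first dose to progression or death. Dosing was oral twice daily, continued until progression or intolerable toxicity.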

[3] = DS-1001 concentration in resected tumor tissue, plasma and CSF; format: in vivo, human; details: for DS-1001 concentration in resected tumor tissue: free form
In short: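 Drug levels were measured by validated LC-MS/MS and expressed as the free form. CSF was collected at screening and on cycle 1 day 15 (±3 days). Resected tumor and matched plasma were taken on the day of salvage surgery, after oral twice-daily dosing continued until surgery. Where a patient gave several tumor samples, the range is given. The brain/plasma ratio used the matched plasma sample.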

[4] = system: D-2-hydroxyglutarate (D-2-HG); assay: D-2-HG concentration in resected tumor tissue; format: in vivo, human
In short: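 Patients with IDH1-R132 glioma who were scheduled for salvage surgery after progression took the oral test compound twice daily until surgery. Tumor was resected on the day of surgery, homogenized in 0.1 w/v% bovine serum albumin solution, and derivatized with diacetyl-l-tartaric anhydride. D-2-HG was then quantified by LC-MS/MS against a commercial D-2-HG reference standard. On-treatment values were compared with matched archived frozen tumor from previous surgery, where available.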

[5] = mice, preclinical; cited from earlier work
[6] = system: orthotopic patient-derived xenograft model; details: continuous administration, preclinical; cited from earlier work
[7] = 12 non-enhancing tumors, RANO-LGG
[8] = non-enhancing (n = 12), RANO-LGG
[9] = Patient #003, 500 mg bid, 16.9 h after last dose
[10] = Patient #006, 700 mg bid, 7.2 h after last dose

Cc1cn(C(=O)c2c(-c3c(Cl)cc(Cl)cc3Cl)noc2C(C)(C)F)c2cccc(/C=C/C(=O)O)c12 [DS-1001]
Patients with at least 1 AE of any grade or causality (Safety evaluation; 45 of 47): 95.7%
Tolerability / safety profile (Safety evaluation; 125-1400 mg bid oral): well tolerated; also recorded: favorable safety profile
Maximum tolerated dose (MTD) (Safety evaluation; 125-1400 mg bid oral, highest dose level 1400 mg bid): not reached
Alanine aminotransferase increased, all grades (Safety evaluation; N = 47): 4 (8.5) n (%)
Alanine aminotransferase increased, grade 3 (Safety evaluation; N = 47): 3 (6.4) n (%)
All AEs, grade 3 (Safety evaluation; N = 47): 20 (42.6) n (%)
Alopecia, all grades (Safety evaluation; N = 47): 13 (27.7) n (%)
Alopecia, grade 3 (Safety evaluation; N = 47): 0 n (%)
Arthralgia, all grades (Safety evaluation; N = 47): 13 (27.7) n (%)
Arthralgia, grade 3 (Safety evaluation; N = 47): 1 (2.1) n (%)
Aspartate aminotransferase increased, all grades (Safety evaluation; N = 47): 3 (6.4) n (%)
Aspartate aminotransferase increased, grade 3 (Safety evaluation; N = 47): 2 (4.3) n (%)
Back pain, all grades (Safety evaluation; N = 47): 10 (21.3) n (%)
Back pain, grade 3 (Safety evaluation; N = 47): 0 n (%)
Decreased appetite, all grades (Safety evaluation; N = 47): 5 (10.6) n (%)
Decreased appetite, grade 3 (Safety evaluation; N = 47): 0 n (%)
Diarrhea, all grades (Safety evaluation; N = 47): 22 (46.8) n (%)
Diarrhea, grade 3 (Safety evaluation; N = 47): 2 (4.3) n (%)
Dose interruption due to arthralgia (Safety evaluation; N = 47): 10.6%
Dose interruption due to neutrophil count decreased (Safety evaluation; N = 47): 12.8%
Dose reduction associated with alanine aminotransferase increased (Safety evaluation; N = 47): 4.3%
Dose reduction associated with arthralgia (Safety evaluation; N = 47): 10.6%
Dose reduction associated with back pain (Safety evaluation; N = 47): 6.4%
Dose reduction associated with neck pain (Safety evaluation; N = 47): 2.1%
Dose reduction associated with neutrophil count decreased (Safety evaluation; N = 47): 6.4%
Dose reduction associated with white blood cell count decreased (Safety evaluation; N = 47): 4.3%
Dry skin, all grades (Safety evaluation; N = 47): 10 (21.3) n (%)
Dry skin, grade 3 (Safety evaluation; N = 47): 0 n (%)
Feces soft, all grades (Safety evaluation; N = 47): 6 (12.8) n (%)
Feces soft, grade 3 (Safety evaluation; N = 47): 0 n (%)
Grade 4 or 5 AEs or serious drug-related AEs (Safety evaluation; N = 47): No grade 4 or 5 AEs or serious drug-related AEs were reported
Headache, all grades (Safety evaluation; N = 47): 11 (23.4) n (%)
Headache, grade 3 (Safety evaluation; N = 47): 1 (2.1) n (%)
Hypophosphatemia, all grades (Safety evaluation; N = 47): 2 (4.3) n (%)
Hypophosphatemia, grade 3 (Safety evaluation; N = 47): 2 (4.3) n (%)
Nasopharyngitis, all grades (Safety evaluation; N = 47): 7 (14.9) n (%)
Nasopharyngitis, grade 3 (Safety evaluation; N = 47): 0 n (%)
Nausea, all grades (Safety evaluation; N = 47): 12 (25.5) n (%)
Nausea, grade 3 (Safety evaluation; N = 47): 0 n (%)
Neutrophil count decreased, all grades (Safety evaluation; N = 47): 7 (14.9) n (%)
Neutrophil count decreased, grade 3 (Safety evaluation; N = 47): 6 (12.8) n (%)
Patients with TEAEs associated with dose reduction (Safety evaluation; N = 47): 27.7%
Patients with at least 1 dose interruption due to TEAEs (Safety evaluation; N = 47): 57.4%
Patients with at least 1 grade 3 AE (TEAE) (Safety evaluation; N = 47): 42.6%
Pruritus, all grades (Safety evaluation; N = 47): 14 (29.8) n (%)
Pruritus, grade 3 (Safety evaluation; N = 47): 0 n (%)
Rash, all grades (Safety evaluation; N = 47): 11 (23.4) n (%)
Rash, grade 3 (Safety evaluation; N = 47): 0 n (%)
Skin hyperpigmentation, all grades (Safety evaluation; N = 47): 25 (53.2) n (%)
Skin hyperpigmentation, grade 3 (Safety evaluation; N = 47): 0 n (%)
Vomiting, all grades (Safety evaluation; N = 47): 9 (19.1) n (%)
Vomiting, grade 3 (Safety evaluation; N = 47): 0 n (%)
White blood cell count decreased, all grades (Safety evaluation; N = 47): 3 (6.4) n (%)
White blood cell count decreased, grade 3 (Safety evaluation; N = 47): 3 (6.4) n (%)
Alanine aminotransferase increased, grade 3 (Safety evaluation; N = 47, text): 6.4%
Alopecia, any grade (Safety evaluation; N = 47, text): 27.7%
Arthralgia, any grade (Safety evaluation; N = 47, text): 27.7%
Aspartate aminotransferase increased, grade 3 (Safety evaluation; N = 47, text): 4.3%
Back pain, any grade (Safety evaluation; N = 47, text): 21.3%
Diarrhea, any grade (Safety evaluation; N = 47, text): 46.8%
Diarrhea, grade 3 (Safety evaluation; N = 47, text): 4.3%
Dry skin, any grade (Safety evaluation; N = 47, text): 21.3%
Headache, any grade (Safety evaluation; N = 47, text): 23.4%
Hypophosphatemia, grade 3 (Safety evaluation; N = 47, text): 4.3%
Nausea, any grade (Safety evaluation; N = 47, text): 25.5%
Neutrophil count decreased, grade 3 (Safety evaluation; N = 47, text): 12.8%
Pruritus, any grade (Safety evaluation; N = 47, text): 29.8%
Rash, any grade (Safety evaluation; N = 47, text): 23.4%
Skin hyperpigmentation, any grade (Safety evaluation; N = 47, text): 53.2%
White blood cell count decreased, grade 3 (Safety evaluation; N = 47, text): 6.4%
Dose-limiting toxicity (DLT) (Safety evaluation; at 1000 mg bid): One DLT, grade 3 white blood cell count decreased
Dose modification due to pain (Safety evaluation; doses ≤250 mg bid): no dose modification due to pain
Dose modification due to pain (Safety evaluation; doses ≥500 mg bid): most patients who received long-term administration of DS-1001 required dose modifications due to episodes of pain
Discontinued due to an AE (alanine aminotransferase increased) (Safety evaluation; of 39 patients who discontinued): 1 patients
All AEs, all grades (Safety evaluation; safety analysis set N = 47): 45 (95.7) n (%)
Increase in Cmax and AUC0-8 h with dose ([1]; 125 to 700 mg bid): approximately dose-proportional
Increase in Cmax and AUC0-8 h with dose ([1]; 700 to 1400 mg bid): less than dose-proportional
Median Tmax across dose range ([1]; day 1 of cycle 1, 125-1400 mg bid): 2 to 6 h
Median Tmax across dose range ([1]; day 8 of cycle 1, 125-1400 mg bid): 2 to 4 h
Steady-state levels achieved (plasma trough plateau) ([1]; most dose levels, except 1400 mg bid, data not shown): ≤ 4 days
Response by 1p/19q codeletion status ([2]; 1p/19q-codeleted vs non-codeleted): Measurable response was observed in both 1p/19q-codeleted and non-codeleted cases
Number of MRs [2, 7]: 3
Number of PRs [2, 7]: 1
Number of CRs ([2]; 35 enhancing tumors, RANO): 2
Number of PRs ([2]; 35 enhancing tumors, RANO): 4
Median response duration ([2]; both lesion types): has not been reached
Doses at which responses were observed ([2]; data limited): ≥ 125 mg bid
Confirmed best overall response: complete response ([2]; enhancing (n = 35), RANO): 2 (5.7) n (%)
Confirmed best overall response: partial response ([2]; enhancing (n = 35), RANO): 4 (11.4) n (%)
Confirmed best overall response: progressive disease ([2]; enhancing (n = 35), RANO): 17 (48.6) n (%)
Confirmed best overall response: stable disease ([2]; enhancing (n = 35), RANO): 11 (31.4) n (%)
Objective response rate ([2]; enhancing (n = 35), RANO): 6 (17.1) n (%)
Confirmed best overall response: not evaluated ([2]; enhancing (n = 35), treatment discontinued before first response assessment): 1 (2.9)^b n (%)
Median progression-free survival ([2]; enhancing glioma cohort, all doses, 95% CI 6.1 to 17.7 weeks): 10.4 weeks
Median progression-free survival ([2]; enhancing glioma cohort, 95% CI 6.1 to 17.7 months (abstract)): 10.4 months
Patients with tumor measurements decreased from baseline ([2]; enhancing tumors, 15 of 35): 42.9%
Objective response rate ([2]; enhancing tumors, RANO): 17.1%
Confirmed best overall response: not evaluated ([2]; non-enhancing (n = 12)): 0 (0.0) n (%)
Confirmed best overall response: complete response [2, 8]: 0 (0.0) n (%)
Confirmed best overall response: minor response [2, 8]: 3 (25.0) n (%)
Confirmed best overall response: partial response [2, 8]: 1 (8.3) n (%)
Confirmed best overall response: progressive disease [2, 8]: 0 (0.0) n (%)
Confirmed best overall response: stable disease [2, 8]: 8 (66.7) n (%)
Objective response rate [2, 8]: 4 (33.3) n (%)
Median progression-free survival ([2]; non-enhancing glioma cohort, 95% CI 24.1 to not reached): not reached
Patients with tumor measurements decreased from baseline ([2]; non-enhancing tumors, 11 of 12): 91.7%
Objective response rate ([2]; non-enhancing tumors, RANO-LGG): 33.3%
Duration of CR ([2]; patient with IDH1-mutant anaplastic oligodendroglioma): approximately 95 weeks
Duration of CR ([2]; patient with astrocytoma (IDH-mutant, grade 4)): approximately 174 weeks
Brain/plasma concentration ratio [3, 9]: 0.77
DS-1001 concentration in resected tumor tissue [3, 9]: 5720 ng/g tissue
Brain/plasma concentration ratio ([3]; Patient #004, 500 mg bid, 4.1, 4.2 h after last dose): 0.19
Brain/plasma concentration ratio [3, 10]: 0.58
DS-1001 concentration in resected tumor tissue [3, 10]: 6130 ng/g tissue
DS-1001 in CSF ([3]; day 15 of cycle 1): appeared in CSF
Brain / tumor distribution of DS-1001 ([3]; resected tumor samples, salvage surgery): favorable brain distribution; also recorded: a high drug concentration was detected in all resected tumor samples
D-2-HG in on-treatment tumor tissue versus pre-treatment samples ([4]; 125 mg bid): significantly lower levels of D-2-HG compared with the pre-treatment samples
D-2-HG in on-treatment tumor tissue versus archived samples ([4]; seven on-treatment samples, 125-700 mg bid): significantly lower amount of D-2-HG compared with pre-study archived samples; also recorded: extremely low compared with matched archived samples; also recorded: lower than archived samples; also recorded: significantly low levels of D-2-HG
Distribution to the brain [5]: good distribution to the brain
D-2-HG [6]: D-2-HG reduction
Tumor growth [6]: Tumor growth inhibition

Source: paper PMC9925696 (Neuro-Oncology, 2022)
